This is an account of results in ChEMBL document CHEMBL1255195, “Synthesis and biological activity of pyrido[3',2':4,5]thieno[3,2-d]pyrimidines as phosphodiesterase type 4 inhibitors” (J Med Chem, 2010).

In one series the test system is Blood. The experiment in a line: Antiinflammatory activity against LPS-induced TNFalpha production in human whole blood by ELISA. Format: functional, tissue-based. An outline of the steps:
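Human whole blood preincubated at 37 °C for 10 min with LPS at final 1 μg/mL; inhibitors in 100% DMSO added at increasing concentrations, blood (LPS-free for controls) incubated 24 h at 37 °C under agitation. Reaction stopped on ice with PBS and centrifugation; serum TNFα measured by sandwich ELISA, TMB substrate, 450 nm. Experiments run 2-3 times, duplicates averaged, given as pg/mL.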
A general note: An ELISA detects its analyte on a solid surface through an enzyme-linked reagent.

For series [1], the target named is 3',5'-cyclic-AMP phosphodiesterase 4D (Homo sapiens, UniProt Q08499). The experiment in a line: Inhibition of PDE4D3 expressed in yeast.
Chain of 3',5'-cyclic-AMP phosphodiesterase 4D (Q08499 whole entry): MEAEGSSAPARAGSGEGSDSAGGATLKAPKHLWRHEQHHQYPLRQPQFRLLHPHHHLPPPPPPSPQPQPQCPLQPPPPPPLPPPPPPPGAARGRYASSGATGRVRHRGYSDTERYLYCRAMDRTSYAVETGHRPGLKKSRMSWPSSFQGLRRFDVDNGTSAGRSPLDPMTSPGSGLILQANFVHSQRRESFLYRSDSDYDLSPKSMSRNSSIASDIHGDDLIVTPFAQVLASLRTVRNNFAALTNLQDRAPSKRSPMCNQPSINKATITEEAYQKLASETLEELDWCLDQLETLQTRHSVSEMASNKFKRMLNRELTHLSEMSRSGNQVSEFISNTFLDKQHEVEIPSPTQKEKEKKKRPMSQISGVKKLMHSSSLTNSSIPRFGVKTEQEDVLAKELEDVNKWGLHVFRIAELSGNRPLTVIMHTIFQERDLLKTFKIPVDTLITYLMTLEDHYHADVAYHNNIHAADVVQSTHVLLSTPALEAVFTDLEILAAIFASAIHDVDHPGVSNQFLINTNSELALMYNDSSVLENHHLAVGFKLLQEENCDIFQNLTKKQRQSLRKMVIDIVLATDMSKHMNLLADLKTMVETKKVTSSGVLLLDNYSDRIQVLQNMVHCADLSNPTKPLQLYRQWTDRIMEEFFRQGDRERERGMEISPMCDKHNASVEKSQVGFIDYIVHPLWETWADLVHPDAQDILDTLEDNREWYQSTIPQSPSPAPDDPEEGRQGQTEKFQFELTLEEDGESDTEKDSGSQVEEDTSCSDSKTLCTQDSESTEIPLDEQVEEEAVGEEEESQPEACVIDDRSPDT
In series [2] the target is 3',5'-cyclic-AMP phosphodiesterase 4B (Homo sapiens, UniProt Q07343). Kind of series: Inhibition of PDE4B1 expressed in yeast. An outline of the steps:
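Human recombinant PDE4A4, PDE4B1 or PDE4D3 made in galactose-induced […]; dialysed extracts (~4 μg protein) used. Hydrolysis of 15 nM [3H]-cAMP in 50 mM Tris pH 7.5, 8.3 mM MgCl2, 1.7 mM EGTA, final DMSO 5%, 60 min at room temperature. Reaction stopped with SPA beads, then scintillation counted. Compounds tested 10 μM to 10 pM in duplicate; IC50 calculated.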

Series [3] addresses 3',5'-cyclic-AMP phosphodiesterase 4A (Homo sapiens, UniProt P27815). The experiment in a line: Inhibition of PDE4A4 expressed in yeast.
A short description of series [4]: Apparent permeability from apical to basolateral side of human Caco-2 cells. The series is classed as ADME, cell-based. An outline of the steps:
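Caco-2 cells seeded at 500 000 cells/well on collagen-coated PET membranes (1 μm pores), differentiated and used six days post-seeding. Compound applied in HBSS with 10 mM Hepes and 25 mM glucose, pH 7.4, at most 1% DMSO, on the apical side. Samples taken after 3 h and analysed by HPLC-UV. [3H]mannitol 115 nM served as integrity control.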
In general terms: Passage across Caco-2 layers is used to estimate intestinal permeability.

The structures appear in SMILES notation.

Chain of 3',5'-cyclic-AMP phosphodiesterase 4A (P27815 whole entry): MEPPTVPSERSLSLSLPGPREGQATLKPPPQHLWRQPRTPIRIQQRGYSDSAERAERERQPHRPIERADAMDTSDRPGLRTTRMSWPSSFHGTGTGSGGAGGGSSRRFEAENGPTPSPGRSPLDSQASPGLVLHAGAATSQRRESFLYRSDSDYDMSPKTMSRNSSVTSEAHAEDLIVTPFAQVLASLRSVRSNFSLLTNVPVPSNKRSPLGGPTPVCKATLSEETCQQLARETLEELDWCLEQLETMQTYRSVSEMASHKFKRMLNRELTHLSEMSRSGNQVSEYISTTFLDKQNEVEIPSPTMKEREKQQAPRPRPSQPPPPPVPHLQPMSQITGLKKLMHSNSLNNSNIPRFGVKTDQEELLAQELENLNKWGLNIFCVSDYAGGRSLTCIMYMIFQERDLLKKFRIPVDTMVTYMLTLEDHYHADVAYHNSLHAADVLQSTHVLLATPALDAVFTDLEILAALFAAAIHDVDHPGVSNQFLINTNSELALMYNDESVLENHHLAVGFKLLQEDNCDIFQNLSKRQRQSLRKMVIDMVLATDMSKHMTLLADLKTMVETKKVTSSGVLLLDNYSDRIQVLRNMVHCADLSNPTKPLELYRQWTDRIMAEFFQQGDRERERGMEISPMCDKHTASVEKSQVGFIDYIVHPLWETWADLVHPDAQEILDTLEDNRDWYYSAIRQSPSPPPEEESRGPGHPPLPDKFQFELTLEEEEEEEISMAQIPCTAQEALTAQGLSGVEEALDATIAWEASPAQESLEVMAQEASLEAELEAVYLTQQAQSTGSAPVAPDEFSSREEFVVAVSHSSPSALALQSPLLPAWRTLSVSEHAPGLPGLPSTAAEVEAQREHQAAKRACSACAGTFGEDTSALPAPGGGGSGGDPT
Chain of 3',5'-cyclic-AMP phosphodiesterase 4B (Q07343 whole entry): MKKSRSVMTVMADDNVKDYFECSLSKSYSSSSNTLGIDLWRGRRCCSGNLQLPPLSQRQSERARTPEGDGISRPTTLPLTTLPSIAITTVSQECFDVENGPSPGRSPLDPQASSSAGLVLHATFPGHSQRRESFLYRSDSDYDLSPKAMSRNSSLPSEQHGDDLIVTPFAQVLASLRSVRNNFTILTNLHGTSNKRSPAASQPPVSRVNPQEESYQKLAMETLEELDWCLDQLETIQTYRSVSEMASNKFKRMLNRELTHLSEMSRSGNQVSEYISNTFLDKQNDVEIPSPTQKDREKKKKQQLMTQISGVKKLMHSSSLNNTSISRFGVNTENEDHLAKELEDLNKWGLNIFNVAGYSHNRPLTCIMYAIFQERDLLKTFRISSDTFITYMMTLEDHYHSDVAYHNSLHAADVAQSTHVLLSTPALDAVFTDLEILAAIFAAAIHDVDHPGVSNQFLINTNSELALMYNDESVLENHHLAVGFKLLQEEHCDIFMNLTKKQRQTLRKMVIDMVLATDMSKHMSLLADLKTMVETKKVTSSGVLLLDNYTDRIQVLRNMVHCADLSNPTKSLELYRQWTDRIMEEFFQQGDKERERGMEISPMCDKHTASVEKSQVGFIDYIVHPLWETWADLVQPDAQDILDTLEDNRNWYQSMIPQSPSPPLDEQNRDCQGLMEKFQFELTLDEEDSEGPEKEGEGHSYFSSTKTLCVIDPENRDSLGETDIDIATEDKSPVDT

Turning to `CC1(C)CCc2c(N3CCOCC3)nc3sc4c(N(CCO)CCN5CCOCC5)ncnc4c3c2C1`, the IC50 in the series on Blood was found to be 0.327 µM; in series [1], 0.0018 µM; in series [2] it was 0.0028 µM; in series [3] it was 0.0064 µM.
Taken in the same sequence, the figures for `CC1(C)Cc2c(c(N3CCOCC3)nc3sc4c(N(CCN5CCOCC5)Cc5cccnc5)ncnc4c23)CO1` were 0.401 µM, 0.019 µM, 0.0045 µM and 0.005 µM.
Taken in the same sequence, the figures for `CC1(C)CCc2c(-c3ccco3)nc3sc4c(NCCN5CCOCC5)ncnc4c3c2C1` were 1.09 µM, 0.0079 µM, 0.0038 µM and 0.0054 µM.
Take `CC1(C)CCc2c(-c3ccoc3)nc3sc4c(NCCN5CCOCC5)ncnc4c3c2C1`: the IC50 was found to be 1.24 µM with Blood, 0.0031 µM in series [1], 0.0029 µM in series [2] and 0.009 µM in series [3].
As to `CC1(C)Cc2c(c(N3CCOCC3)nc3sc4c(NCCN5CCCCC5)ncnc4c23)CO1`, the IC50 in series [2] amounted to 0.284 µM.
For `CC1(C)Cc2c(c(N3CCOCC3)nc3sc4c(NCCCN5CCCC5=O)ncnc4c23)CO1`, the IC50 in series [2] was 0.167 µM.
Take `CC1(C)CCc2c(N3CCOCC3)nc3sc4c(NCCCN5CCCC5=O)ncnc4c3c2C1`: the IC50 was determined as 2.15 µM in the series on Blood, 0.061 µM in series [1], 0.021 µM in series [2] and 0.018 µM in series [3].
For the compound `CC1(C)Cc2c(c(N3CCOCC3)nc3sc4c(NCc5cccnc5)ncnc4c23)CO1`, the IC50 was 0.639 µM in the series on Blood, 0.052 µM in series [1], 0.0057 µM in series [2] and 0.048 µM in series [3].
For the compound `CC1(C)CCc2c(N3CCOCC3)nc3sc4c(NCc5cccnc5)ncnc4c3c2C1`, the IC50 in the series on Blood amounted to 0.381 µM; in series [1], 0.032 µM; in series [2] it was 0.0036 µM; in series [3], 0.0045 µM.
Taken in the same sequence, the figures for `CC1(C)Cc2c(c(N3CCOCC3)nc3sc4c(NCc5ccncc5)ncnc4c23)CO1` were 1.02 µM, 0.128 µM, 0.022 µM and 0.097 µM.
On the same counts, the results for `CC1(C)CCc2c(N3CCOCC3)nc3sc4c(NCc5ccncc5)ncnc4c3c2C1` are 2.04 µM, 0.013 µM, 0.011 µM and 0.019 µM.
`COc1ccccc1CNc1ncnc2c1sc1nc(N3CCOCC3)c3c(c12)CC(C)(C)OC3`: the IC50 was found to be 1.19 µM in the series with Blood, 0.119 µM in series [1], 0.04 µM in series [2] and 0.067 µM in series [3].
The compound `COc1ccccc1CNc1ncnc2c1sc1nc(N3CCOCC3)c3c(c12)CC(C)(C)CC3` returned an IC50 in series [2] of 0.213 µM.
Consider `CC1(C)Cc2c(c(N3CCOCC3)nc3sc4c(N(CCO)CCN5CCOCC5)ncnc4c23)CO1`, for which the IC50 in the series on Blood amounted to 0.537 µM; in series [1], 0.039 µM; in series [2], 0.013 µM; in series [3], 0.023 µM.
Taken in the same sequence, the figures for `CC1(C)Cc2c(c(N3CCOCC3)nc3sc4c(NCCN5CCOCC5)ncnc4c23)CO1` were 0.235 µM, 0.604 µM, 0.026 µM and 0.063 µM.
Taken in the same sequence, the figures for `CC1(C)CCc2c(N3CCOCC3)nc3sc4c(NCCN5CCOCC5)ncnc4c3c2C1` were 1.37 µM, 0.0046 µM, 0.0029 µM and 0.074 µM.
Take `c1nc(NCCN2CCOCC2)c2sc3nc(N4CCOCC4)c4c(c3c2n1)CCOC4`: in series [2], the IC50 amounted to 1.77 µM.
For the compound `CN1Cc2c(N3CCOCC3)nc3sc4c(NCCN5CCOCC5)ncnc4c3c2CC1(C)C`, the half-maximal inhibitory concentration (IC50) with Blood is 3.27 µM; in series [2] it was 3.7 µM.
Taken in the same sequence, the figures for `CCC1(C)Cc2c(c(N3CCOCC3)nc3sc4c(NCCN5CCOCC5)ncnc4c23)CO1` (stereo not given) were 2.04 µM and 0.09 µM.
`CC1(C)Cc2c(N3CCOCC3)nc3sc4c(NCCN5CCOCC5)ncnc4c3c2C1`: in series [2], the IC50 amounted to 0.333 µM.
Same read-out and setting: the figure for `CC1(C)CCc2c(N3CCOCC3)nc3sc4c(NCCN5CCOCC5)ncnc4c3c21` is 0.274 µM.
As for `CC1(C)CCc2c(N3CCCC3)nc3sc4c(NCCN5CCOCC5)ncnc4c3c2C1`, the IC50 with Blood came out at 0.655 µM; in series [1] it was 0.011 µM; in series [2], 0.00805 µM; in series [3], 0.043 µM.
Compound `CN1CCN(c2nc3sc4c(NCCN5CCOCC5)ncnc4c3c3c2COC(C)(C)C3)CC1` gave an IC50 in series [2] of 1.2 µM.
On the same count and under the same terms, the figure for `CN1CCN(c2nc3sc4c(NCCN5CCOCC5)ncnc4c3c3c2CCC(C)(C)C3)CC1` is 0.095 µM; for `CN(Cc1ccccc1)c1nc2sc3c(NCCN4CCOCC4)ncnc3c2c2c1CCC(C)(C)C2` it is 0.865 µM; for `CNc1nc2sc3c(NCCN4CCOCC4)ncnc3c2c2c1COC(C)(C)C2` it is 0.051 µM.
`CNc1nc2sc3c(NCCN4CCOCC4)ncnc3c2c2c1CCC(C)(C)C2`: the IC50 turned out to be 0.233 µM in the series on Blood, 0.0042 µM in series [1], 0.0099 µM in series [2] and 0.018 µM in series [3]. Further, in series [4], the Papp A→B came out at 137 nm/s.
Consider `CN(C)c1nc2sc3c(NCCN4CCOCC4)ncnc3c2c2c1COC(C)(C)C2`, for which the 50% inhibitory concentration (IC50) was 0.261 µM in the series with Blood, 0.025 µM in series [1], 0.045 µM in series [2] and 0.02 µM in series [3]. Further, in series [4], the Papp A→B came out at 219 nm/s.
With `Cc1nc2sc3c(NCCN4CCOCC4)ncnc3c2c2c1CCC(C)(C)C2`, the IC50 came to 0.912 µM in the series with Blood, 0.034 µM in series [1], 0.037 µM in series [2] and 0.097 µM in series [3].
With `CC(C)Cc1nc2sc3c(NCCN4CCOCC4)ncnc3c2c2c1CCC(C)(C)C2`, the IC50 with Blood was determined as 1.28 µM; in series [1] it was 0.039 µM; in series [2], 0.0072 µM; in series [3] it was 0.0067 µM. Besides, the Papp A→B in series [4] worked out at 4 nm/s.
The compound `COc1ccc(C2CNC(=O)C2)cc1OC1CCCC1` (stereo not given) [ROLIPRAM] showed an IC50 in the series on Blood of 1.48 µM.

The term IC50 denotes the concentration that gives 50% inhibition. Read a low IC50 as greater potency in that assay. What is called Papp A→B is the apparent permeability from the apical to the basolateral side of a cell layer.
